Experimental findings from paper PMC10866054 (Journal of Enzyme Inhibition and Medicinal Chemistry, 2024) are described below.

For orientation: IC50 means the point on the concentration scale where inhibition reaches its midpoint.

The subject of series [1] is MDA-MB-231. Put plainly: MTT cytotoxicity, MDA-MB-231. Type of series: cell-based. The note with it: Homo sapiens, MDA-MB-231, read-out: Cytotoxic activity IC50, MDA-MB-231.
The target of series [2] is PI3Kβ (p110β/p85α) (Homo sapiens, UniProt P42338). Put plainly: PI3Kβ Assay Kit. It is filed as biochemical.
Series [3] deals with PC-3. Put plainly: MTT cytotoxicity, PC-3. It is filed as cell-based, human. The conditions noted are these: for IC50: read-out: Cytotoxic activity IC50, PC-3, MTT, mean ± SD of three experiments; for fold superior to IC50 of the erlotinib, PC-3: PC-3 cell line, vs erlotinib.
The subject of series [4] is HEPG-2. The series can be described thus: MTT cytotoxicity, HEPG-2. Type of series: cell-based, human. The note with it: for IC50: Homo sapiens, HepG2, read-out: Cytotoxic activity IC50, HEPG-2.
For series [5], the system named is BAX. The series can be described thus: RT-qPCR gene expression of BAX in PC-3 cells. It is filed as cell-based, human. The conditions noted are these: PC-3 cells treated at IC50, vs untreated PC-3. Put shortly:
(§1)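 Control and treated cells (1×10^5) were trypsinised, spun at 5000 rpm and washed in PBS. Total RNA was isolated and cDNA synthesised. Gene-specific mRNA was measured by qPCR with IDT-designed primers, with a GAPDH primer pair included. Expression was given relative to untreated control cells.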
For orientation: In qPCR the cycle at which signal appears reflects the starting amount.

Series [6] concerns HCT-116. Put plainly: MTT cytotoxicity, HCT-116. It is filed as cell-based. The conditions noted are these: Homo sapiens, HCT-116, read-out: Cytotoxic activity IC50, HCT-116.
The target in series [7] is PI3Kγ (Homo sapiens, UniProt P48736). Put plainly: PI3K isoform ELISA kit, PI3Kγ. Type of series: biochemical. (An ELISA detects its analyte on a solid surface through an enzyme-linked reagent.)
In series [8] the target is PI3Kδ (Homo sapiens, UniProt O00329). The series can be described thus: PI3K isoform ELISA kit, PI3Kδ. Type of series: biochemical.
Series [9] has as its target EGFR (Homo sapiens, UniProt P00533). The series can be described thus: EGFR Kinase Assay Kit. It is filed as biochemical.
The subject of series [10] is P53. The series can be described thus: RT-qPCR gene expression of P53 in PC-3 cells. The note with it: PC-3 cells treated at IC50, vs untreated PC-3. It is filed as cell-based, human. A digest of the protocol: as §1
The subject of series [11] is caspase 8. Put plainly: RT-qPCR gene expression of caspase 8 in PC-3 cells. It is filed as cell-based, human. The conditions noted are these: PC-3 cells treated at IC50, vs untreated PC-3. Put shortly: as §1
Series [12] concerns PC-3 cells. The series can be described thus: Cell cycle analysis. The note with it: compound at IC50, 24 h. It is filed as cell-based, human.
In series [13] the test system is caspase 3. The series can be described thus: RT-qPCR gene expression of caspase 3 in PC-3 cells. The conditions noted are these: PC-3 cells treated at IC50, vs untreated PC-3. It is filed as cell-based, human. Put shortly:
as §1

Series [14] concerns the target PI3Kα (Homo sapiens, UniProt P42336). The series can be described thus: PI3K isoform ELISA kit, PI3Kα. The conditions noted are these: mean ± SD of three experiments. It is filed as biochemical.
Series [15] concerns BCl-2. The series can be described thus: RT-qPCR gene expression of BCl-2 in PC-3 cells. Type of series: cell-based, human. The note with it: PC-3 cells treated at IC50, vs untreated PC-3. Put shortly:
as §1

For series [16], the system named is m-TOR. The series can be described thus: RT-qPCR gene expression of m-TOR in PC-3 cells. It is filed as cell-based, human. The note with it: PC-3 cells treated at IC50 3.56 µM, compared to untreated cells. Put shortly:
as §1

Series [17] has as its system AKT. The series can be described thus: RT-qPCR gene expression of AKT in PC-3 cells. The note with it: PC-3 cells treated at IC50 3.56 µM, compared to untreated cells. Type of series: cell-based, human. Put shortly: as §1
A short description of series [18]: MTT cytotoxicity, normal prostate epithelial cells. The conditions noted are these: human, HPrEC normal primary prostate epithelial cells. It is filed as cell-based.
The test system of series [19] is PC-3 cells. The series can be described thus: Annexin V/propidium iodide staining for apoptosis. Type of series: cell-based, human.

Chain of PI3Kβ (p110β/p85α) (P42338 whole entry): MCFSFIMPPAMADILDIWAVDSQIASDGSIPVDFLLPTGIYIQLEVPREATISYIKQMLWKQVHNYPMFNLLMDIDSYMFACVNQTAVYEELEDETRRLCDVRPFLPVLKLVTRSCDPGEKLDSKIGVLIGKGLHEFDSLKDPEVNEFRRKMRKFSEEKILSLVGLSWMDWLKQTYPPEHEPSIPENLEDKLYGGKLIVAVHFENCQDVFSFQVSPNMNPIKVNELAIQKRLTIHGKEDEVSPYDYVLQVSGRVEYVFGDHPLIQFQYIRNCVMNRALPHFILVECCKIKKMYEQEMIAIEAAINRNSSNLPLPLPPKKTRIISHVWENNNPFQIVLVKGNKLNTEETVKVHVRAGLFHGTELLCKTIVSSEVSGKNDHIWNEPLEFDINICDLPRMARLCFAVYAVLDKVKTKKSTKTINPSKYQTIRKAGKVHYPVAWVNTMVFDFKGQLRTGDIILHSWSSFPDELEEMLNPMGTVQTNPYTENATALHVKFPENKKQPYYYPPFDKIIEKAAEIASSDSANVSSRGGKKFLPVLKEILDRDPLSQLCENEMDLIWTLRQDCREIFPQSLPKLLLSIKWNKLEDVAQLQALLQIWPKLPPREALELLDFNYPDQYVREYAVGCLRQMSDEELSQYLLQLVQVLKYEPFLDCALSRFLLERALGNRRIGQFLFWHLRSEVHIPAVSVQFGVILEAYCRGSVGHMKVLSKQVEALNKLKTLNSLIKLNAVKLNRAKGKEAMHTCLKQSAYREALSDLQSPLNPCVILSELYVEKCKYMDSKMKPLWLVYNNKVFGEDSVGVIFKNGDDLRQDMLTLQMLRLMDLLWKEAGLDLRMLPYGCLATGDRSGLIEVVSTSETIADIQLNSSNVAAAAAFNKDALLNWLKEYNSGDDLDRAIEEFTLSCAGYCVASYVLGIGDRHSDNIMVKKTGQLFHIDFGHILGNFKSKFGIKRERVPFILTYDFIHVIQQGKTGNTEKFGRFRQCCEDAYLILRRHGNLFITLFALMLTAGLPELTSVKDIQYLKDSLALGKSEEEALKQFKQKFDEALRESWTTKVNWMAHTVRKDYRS
Chain of PI3Kβ (p110β/p85α) (P27986 whole entry partner): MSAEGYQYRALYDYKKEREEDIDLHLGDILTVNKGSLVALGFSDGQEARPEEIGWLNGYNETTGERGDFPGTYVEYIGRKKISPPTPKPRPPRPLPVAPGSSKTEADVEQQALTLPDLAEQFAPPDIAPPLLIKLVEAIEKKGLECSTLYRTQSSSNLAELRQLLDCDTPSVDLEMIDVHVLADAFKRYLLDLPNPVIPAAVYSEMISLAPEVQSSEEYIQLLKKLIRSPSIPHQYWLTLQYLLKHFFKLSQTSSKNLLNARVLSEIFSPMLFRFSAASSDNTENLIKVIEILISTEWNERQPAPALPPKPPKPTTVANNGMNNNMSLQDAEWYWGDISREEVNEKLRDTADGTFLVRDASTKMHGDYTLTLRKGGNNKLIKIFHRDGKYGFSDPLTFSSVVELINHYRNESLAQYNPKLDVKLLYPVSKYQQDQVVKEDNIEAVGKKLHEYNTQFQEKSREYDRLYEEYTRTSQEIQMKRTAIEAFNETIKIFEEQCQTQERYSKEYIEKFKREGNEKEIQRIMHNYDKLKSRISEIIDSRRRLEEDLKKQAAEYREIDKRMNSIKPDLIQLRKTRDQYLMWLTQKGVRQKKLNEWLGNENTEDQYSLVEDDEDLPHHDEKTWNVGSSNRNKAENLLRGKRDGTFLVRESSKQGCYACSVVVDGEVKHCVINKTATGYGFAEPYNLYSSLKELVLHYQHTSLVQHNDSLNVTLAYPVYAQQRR
Chain of PI3Kδ (O00329 whole entry, canonical isoform): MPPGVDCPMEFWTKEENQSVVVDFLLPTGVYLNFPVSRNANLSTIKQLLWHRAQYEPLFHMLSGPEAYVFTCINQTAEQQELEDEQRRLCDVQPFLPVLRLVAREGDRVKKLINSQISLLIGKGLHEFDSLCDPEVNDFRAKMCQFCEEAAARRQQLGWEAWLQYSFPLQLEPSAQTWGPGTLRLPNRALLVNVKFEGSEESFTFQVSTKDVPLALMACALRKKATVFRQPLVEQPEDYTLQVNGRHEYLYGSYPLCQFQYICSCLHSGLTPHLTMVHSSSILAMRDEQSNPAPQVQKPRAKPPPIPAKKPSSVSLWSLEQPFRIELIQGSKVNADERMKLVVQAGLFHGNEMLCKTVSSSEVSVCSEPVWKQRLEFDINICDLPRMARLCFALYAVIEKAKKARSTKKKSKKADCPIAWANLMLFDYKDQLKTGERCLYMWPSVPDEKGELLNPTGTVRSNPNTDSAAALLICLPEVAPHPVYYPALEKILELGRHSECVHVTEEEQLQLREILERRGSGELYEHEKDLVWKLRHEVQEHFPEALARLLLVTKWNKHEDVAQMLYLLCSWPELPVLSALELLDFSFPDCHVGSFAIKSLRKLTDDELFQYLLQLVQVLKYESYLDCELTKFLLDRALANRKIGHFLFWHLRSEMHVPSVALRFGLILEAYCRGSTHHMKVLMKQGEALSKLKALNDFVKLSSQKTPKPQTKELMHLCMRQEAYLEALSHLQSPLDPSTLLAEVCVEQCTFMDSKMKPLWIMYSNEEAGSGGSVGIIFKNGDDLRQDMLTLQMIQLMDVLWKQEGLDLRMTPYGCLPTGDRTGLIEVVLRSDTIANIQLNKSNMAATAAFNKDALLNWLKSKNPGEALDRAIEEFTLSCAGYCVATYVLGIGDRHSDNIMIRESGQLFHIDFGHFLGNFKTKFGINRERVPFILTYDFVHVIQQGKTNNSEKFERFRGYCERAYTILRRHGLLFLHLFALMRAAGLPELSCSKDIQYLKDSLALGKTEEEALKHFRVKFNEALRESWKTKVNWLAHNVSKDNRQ
Chain of PI3Kδ (P27986 whole entry partner, canonical isoform): as the sequence (P27986 whole entry partner) above
Chain of PI3Kγ (P48736 whole entry, canonical isoform): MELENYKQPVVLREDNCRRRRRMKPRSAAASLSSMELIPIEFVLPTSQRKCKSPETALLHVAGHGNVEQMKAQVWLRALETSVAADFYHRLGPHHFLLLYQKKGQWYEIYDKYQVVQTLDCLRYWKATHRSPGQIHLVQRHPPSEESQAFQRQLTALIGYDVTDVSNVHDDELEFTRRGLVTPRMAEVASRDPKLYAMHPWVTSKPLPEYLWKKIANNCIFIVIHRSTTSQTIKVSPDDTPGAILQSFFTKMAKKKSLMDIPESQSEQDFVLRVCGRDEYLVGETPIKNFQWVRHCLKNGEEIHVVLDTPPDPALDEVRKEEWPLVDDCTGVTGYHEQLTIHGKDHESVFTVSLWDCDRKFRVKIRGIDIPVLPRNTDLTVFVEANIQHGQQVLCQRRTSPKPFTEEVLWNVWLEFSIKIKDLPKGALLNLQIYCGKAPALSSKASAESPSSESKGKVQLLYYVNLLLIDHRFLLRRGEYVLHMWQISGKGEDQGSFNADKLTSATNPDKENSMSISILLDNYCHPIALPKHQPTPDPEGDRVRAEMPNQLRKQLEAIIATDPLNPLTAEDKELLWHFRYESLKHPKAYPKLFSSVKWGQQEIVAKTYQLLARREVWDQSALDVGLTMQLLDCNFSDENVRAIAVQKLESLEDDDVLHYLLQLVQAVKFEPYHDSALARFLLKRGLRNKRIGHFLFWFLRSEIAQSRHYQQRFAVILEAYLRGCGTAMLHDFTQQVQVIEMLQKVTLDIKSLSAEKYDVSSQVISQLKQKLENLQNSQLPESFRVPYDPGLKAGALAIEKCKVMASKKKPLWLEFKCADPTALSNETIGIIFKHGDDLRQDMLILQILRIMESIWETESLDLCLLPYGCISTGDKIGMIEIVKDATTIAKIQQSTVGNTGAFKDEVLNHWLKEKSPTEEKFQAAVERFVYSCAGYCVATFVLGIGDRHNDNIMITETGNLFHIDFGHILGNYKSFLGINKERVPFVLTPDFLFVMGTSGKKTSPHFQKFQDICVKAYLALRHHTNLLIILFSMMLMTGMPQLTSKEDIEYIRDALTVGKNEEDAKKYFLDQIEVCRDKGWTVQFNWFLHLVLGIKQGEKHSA
Chain of PI3Kα (P42336 whole entry, canonical isoform): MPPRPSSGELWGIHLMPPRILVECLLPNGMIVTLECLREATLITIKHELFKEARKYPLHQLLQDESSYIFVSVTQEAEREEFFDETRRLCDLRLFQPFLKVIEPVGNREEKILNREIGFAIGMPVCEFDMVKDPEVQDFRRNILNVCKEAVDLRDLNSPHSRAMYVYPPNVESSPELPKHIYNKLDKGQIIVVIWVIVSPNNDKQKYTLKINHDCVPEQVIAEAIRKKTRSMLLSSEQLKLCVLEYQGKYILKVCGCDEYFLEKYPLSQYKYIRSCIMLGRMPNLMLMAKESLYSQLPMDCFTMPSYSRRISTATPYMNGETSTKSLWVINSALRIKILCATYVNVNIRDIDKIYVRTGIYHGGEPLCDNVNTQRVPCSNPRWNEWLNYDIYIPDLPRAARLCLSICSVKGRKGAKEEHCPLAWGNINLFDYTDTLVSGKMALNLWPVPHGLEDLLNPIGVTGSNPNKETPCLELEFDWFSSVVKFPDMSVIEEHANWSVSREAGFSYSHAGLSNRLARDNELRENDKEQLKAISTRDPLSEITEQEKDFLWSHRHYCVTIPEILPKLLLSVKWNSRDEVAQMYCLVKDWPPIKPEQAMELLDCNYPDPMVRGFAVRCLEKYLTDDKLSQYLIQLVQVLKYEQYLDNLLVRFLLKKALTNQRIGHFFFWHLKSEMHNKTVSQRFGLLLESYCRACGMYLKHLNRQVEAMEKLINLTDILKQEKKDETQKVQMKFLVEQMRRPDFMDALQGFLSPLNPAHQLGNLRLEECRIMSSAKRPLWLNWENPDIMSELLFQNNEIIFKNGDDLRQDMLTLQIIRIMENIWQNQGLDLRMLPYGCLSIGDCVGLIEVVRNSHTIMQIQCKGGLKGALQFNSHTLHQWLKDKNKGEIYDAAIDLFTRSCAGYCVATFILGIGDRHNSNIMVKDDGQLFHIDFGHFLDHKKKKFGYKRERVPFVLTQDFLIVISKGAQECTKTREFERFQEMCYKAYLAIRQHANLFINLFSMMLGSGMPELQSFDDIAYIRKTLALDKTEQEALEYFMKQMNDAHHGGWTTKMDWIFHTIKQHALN
Chain of PI3Kα (P27986 whole entry partner, canonical isoform): as the sequence (P27986 whole entry partner) above

Consider `Cc1c(Cc2ccccc2)c(=O)oc2c(C)c(OCC(=O)NN=Cc3ccc([N+](=O)[O-])cc3)ccc12` [Compound 4e, 2-((3-Benzyl-4,8-dimethyl-2-oxo-2H-chromen-7-yl)oxy)-N'-(4-nitrobenzylidene)acetohydrazide], for which the IC50 in series [1] was determined as 24.3 ± 2.28 µM; in [2], 992 nM; in series [3], 23.1 ± 1.2 µM.
Regarding `CC(=NNC(=O)COc1ccc2c(C)c(Cc3ccccc3)c(=O)oc2c1C)c1ccc(Br)cc1` [Compound 5, 2-((3-benzyl-4,8-dimethyl-2-oxo-2H-chromen-7-yl)oxy)-N'-(1-(4-bromophenyl)ethylidene)acetohydrazide], the “cytotoxic activity times higher than erlotinib, HEPG-2” value in series [4] (HEPG-2 cell line, vs erlotinib) is listed as 1.5 times. Besides, the IC50 amounted to 14.2 ± 1.2 µM in series [4]; 46.3 ± 2.7 µM in series [1]; 261 nM in [2]; 19.8 ± 0.55 µM in series [6]; 5.04 ± 0.21 µM in [7]; 5.49 ± 0.29 µM in series [8]. For the same compound, the IC50 stood at 181 nM in series [9], 2890 ± 330 nM in series [14] and 95.5 ± 1.3 µM in series [18]. The “expression of BAX gene” value in series [5] is recorded as 5.6 fold. Also, the “PI3Kβ inhibitory activity relative to LY294002” value in series [2] (vs LY294002 as reference PI3Kβ inhibitor) was “twofold”. Also, the “induced expression of P53 gene” value in [10] worked out at 3.83 fold. Also, in series [11], the “upregulation of caspase 8 gene” value worked out at 2.96 fold. In series [12], the “percentage of cells in G1 phase” value was found to be 52.09%. Moreover, the “percentage of cells in G2/M phase” value in [12] is reported as 5.8%. In addition, the “percentage of cells in S phase” value in series [12] came to 42.11%. Further, the “fold superior to IC50 of the erlotinib, PC-3” value (“fold superior to IC50” below) in series [3] is reported as 3.45 fold. In addition, in [13], the “upregulation of caspase 3 gene” value is given as 5.40 fold. The “downregulation of BCl-2 gene” value in series [15] is reported as 0.30 fold. Further, in [16], the “downregulation of m-TOR gene expression” value is given as 2.6 fold. For the same compound, in series [17], the “downregulation of AKT gene expression” value was 2.5 fold. Moreover, in series [19] (compound at IC50, lower right quadrant), the “proportion of early apoptotic cells” value amounted to 22.62%. For the same compound, the “proportion of late apoptotic cells” value in [19] (compound at IC50, upper right quadrant) turned out to be 13.33%.
For the compound `CCc1c(C)c2ccc(OCC(=O)NN=Cc3ccc([N+](=O)[O-])cc3)cc2oc1=O` [Compound 4a, 2-((3-Ethyl-4-methyl-2-oxo-2H-chromen-7-yl)oxy)-N'-(4-nitrobenzylidene) acetohydrazide], the IC50 in series [1] amounted to 23.6 ± 0.36 µM; in series [2], 792 nM. Also, the “fold superior to IC50” value in series [3] was found to be 1.2 fold.
With `C=CCNC(=S)NNC(=O)COc1ccc2c(C)c(CC)c(=O)oc2c1C` [Compound 6b, N-Allyl-2-(2-((3-ethyl-4,8-dimethyl-2-oxo-2H-chromen-7-yl)oxy)acetyl)hydrazine-1-carbothioamide], the IC50 in series [1] is more than 50 µM.
Same read-out and setting: the value for `CCc1c(C)c2ccc(OCC=Cc3ccccc3)c(C)c2oc1=O` [Compound 9e, 7-(Cinnamyloxy)-3-ethyl-4,8-dimethyl-2H-chromen-2-one] was more than 50 µM; that for `CCCOc1ccc2c(C)c(CC)c(=O)oc2c1C` [Compound 9b, 3-Ethyl-4,8-dimethyl-7-propoxy-2H-chromen-2-one] was more than 50 µM.
As for `CCc1c(C)c2ccc(OCc3nnc(S)n3N)c(C)c2oc1=O` [Compound 7, 7-((4-amino-5-mercapto-4H-1,2,4-triazol-3-yl)methoxy)-3-ethyl-4,8-dimethyl-2H-chromen-2-one], the half-maximal inhibitory concentration (IC50) in series [1] was more than 50 µM.
Turning to “7-((amino-5-(isopropylthio)-4H-1,2,4-triazol-3-yl)methoxy)-3-ethyl-4,8-dimethyl-2H-chromen-2-one [Compound 8]”, the IC50 in series [3] is more than 50 µM.
Regarding `CCOc1ccc2c(C)c(CC)c(=O)oc2c1C` [Compound 9a, 7-Ethoxy-3-ethyl-4,8-dimethyl-2H-chromen-2-one], the IC50 in [1] was more than 50 µM.
With `Cc1c(Cc2ccccc2)c(=O)oc2c(C)c(OCC(=O)NN=Cc3ccc(Cl)cc3)ccc12` [Compound 4d, 2-((3-Benzyl-4,8-dimethyl-2-oxo-2H-chromen-7-yl)oxy)-N'-(4-chlorobenzylidene)acetohydrazide], the IC50 in [1] was more than 50 µM.
For the compound `CCNC(=S)NNC(=O)COc1ccc2c(C)c(CC)c(=O)oc2c1C` [Compound 6a, N-Ethyl-2-(2-((3-ethyl-4,8-dimethyl-2-oxo-2H-chromen-7-yl)oxy)acetyl)hydrazine-1-carbothioamide], the IC50 in series [1] was more than 50 µM.
On the same count and under the same terms, the value for `CCc1c(C)c2ccc(OCC(=O)NNC(=S)Nc3ccccc3)c(C)c2oc1=O` [Compound 6c, 2-(2-((3-Ethyl-4,8-dimethyl-2-oxo-2H-chromen-7-yl)oxy)acetyl)-N-phenylhydrazine-1-carbothioamide] was more than 50 µM.
For the compound `Cc1c(Cc2ccccc2)c(=O)oc2c(C)c(OCC(=O)NN=Cc3ccco3)ccc12` [Compound 4b, 2-((3-Benzyl-4,8-dimethyl-2-oxo-2H-chromen-7-yl)oxy)-N'-(furan-2-ylmethylene)acetohydrazide], the IC50 in [1] was found to be 11.8 ± 0.98 µM. Moreover, in series [3], the “fold superior to IC50” value is given as 1.36 fold.
As to `Cc1c(Cc2ccccc2)c(=O)oc2c(C)c(OCC(=O)NN=Cc3ccccc3)ccc12` [Compound 4c, 2-((3-Benzyl-4,8-dimethyl-2-oxo-2H-chromen-7-yl)oxy)-N'-benzylideneacetohydrazide], the IC50 in series [1] worked out at 8.5 ± 0.85 µM.
Turning to `C#Cc1cccc(Nc2ncnc3cc(OCCOC)c(OCCOC)cc23)c1` [Erlotinib, erlotinib, reference compound], the IC50 in series [4] was 22.1 ± 0.46 µM; in series [1] it was 11.1 ± 1.11 µM; in [6] it was 17.8 ± 1.15 µM; in series [18] it was 63.5 ± 5.56 µM.
With `O=c1cc(N2CCOCC2)oc2c(-c3ccccc3)cccc12` [LY294002, reference compound], in [8], the IC50 was 7.42 ± 0.36 µM.
As for `C=CCOc1ccc2c(C)c(CC)c(=O)oc2c1C` [Compound 9d, 7-(Allyloxy)-3-ethyl-4,8-dimethyl-2H-chromen-2-one], in series [1], the IC50 was more than 50 µM.
